Tests used:
NaV1.5 channels = NaV1.5 channels (Homo sapiens, UniProt Q14524); experiment: Whole-cell patch-clamp recording of NaV1.5 currents in HEK293T cells; type: cell-based; details: HEK-293T, read-out: inhibition rate, NaV1.5 WT, 100 μM
[1] = tested on: Na+ current in primary ventricular myocytes; experiment: Voltage-gated Na+ current in rat primary ventricular myocytes; type: cell-based; details: 10 µM; rat primary cardiomyocytes; 365 vs 480 nm
Procedure, shortened: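 Ventricular myocytes from 1–2-day-old Sprague-Dawley rats, dissociated with 0.05% trypsin and 0.1% collagenase II, with fibroblasts removed by 2 h pre-plating. Cultured in DMEM with 10% FBS at 37 °C. Whole-cell voltage clamp followed the HEK293T Na+ protocol (hold −120 mV, 50 ms step to −20 mV).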

NaV1.5 V405A = NaV1.5 V405A (Homo sapiens, UniProt Q14524, V405A); experiment: Whole-cell patch-clamp of NaV1.5 V405A mutant in HEK293T cells; type: cell-based; details: HEK-293T, read-out: inhibition rate, NaV1.5 V405A
NaV1.5 V405A, sequence (Q14524 whole entry V405A): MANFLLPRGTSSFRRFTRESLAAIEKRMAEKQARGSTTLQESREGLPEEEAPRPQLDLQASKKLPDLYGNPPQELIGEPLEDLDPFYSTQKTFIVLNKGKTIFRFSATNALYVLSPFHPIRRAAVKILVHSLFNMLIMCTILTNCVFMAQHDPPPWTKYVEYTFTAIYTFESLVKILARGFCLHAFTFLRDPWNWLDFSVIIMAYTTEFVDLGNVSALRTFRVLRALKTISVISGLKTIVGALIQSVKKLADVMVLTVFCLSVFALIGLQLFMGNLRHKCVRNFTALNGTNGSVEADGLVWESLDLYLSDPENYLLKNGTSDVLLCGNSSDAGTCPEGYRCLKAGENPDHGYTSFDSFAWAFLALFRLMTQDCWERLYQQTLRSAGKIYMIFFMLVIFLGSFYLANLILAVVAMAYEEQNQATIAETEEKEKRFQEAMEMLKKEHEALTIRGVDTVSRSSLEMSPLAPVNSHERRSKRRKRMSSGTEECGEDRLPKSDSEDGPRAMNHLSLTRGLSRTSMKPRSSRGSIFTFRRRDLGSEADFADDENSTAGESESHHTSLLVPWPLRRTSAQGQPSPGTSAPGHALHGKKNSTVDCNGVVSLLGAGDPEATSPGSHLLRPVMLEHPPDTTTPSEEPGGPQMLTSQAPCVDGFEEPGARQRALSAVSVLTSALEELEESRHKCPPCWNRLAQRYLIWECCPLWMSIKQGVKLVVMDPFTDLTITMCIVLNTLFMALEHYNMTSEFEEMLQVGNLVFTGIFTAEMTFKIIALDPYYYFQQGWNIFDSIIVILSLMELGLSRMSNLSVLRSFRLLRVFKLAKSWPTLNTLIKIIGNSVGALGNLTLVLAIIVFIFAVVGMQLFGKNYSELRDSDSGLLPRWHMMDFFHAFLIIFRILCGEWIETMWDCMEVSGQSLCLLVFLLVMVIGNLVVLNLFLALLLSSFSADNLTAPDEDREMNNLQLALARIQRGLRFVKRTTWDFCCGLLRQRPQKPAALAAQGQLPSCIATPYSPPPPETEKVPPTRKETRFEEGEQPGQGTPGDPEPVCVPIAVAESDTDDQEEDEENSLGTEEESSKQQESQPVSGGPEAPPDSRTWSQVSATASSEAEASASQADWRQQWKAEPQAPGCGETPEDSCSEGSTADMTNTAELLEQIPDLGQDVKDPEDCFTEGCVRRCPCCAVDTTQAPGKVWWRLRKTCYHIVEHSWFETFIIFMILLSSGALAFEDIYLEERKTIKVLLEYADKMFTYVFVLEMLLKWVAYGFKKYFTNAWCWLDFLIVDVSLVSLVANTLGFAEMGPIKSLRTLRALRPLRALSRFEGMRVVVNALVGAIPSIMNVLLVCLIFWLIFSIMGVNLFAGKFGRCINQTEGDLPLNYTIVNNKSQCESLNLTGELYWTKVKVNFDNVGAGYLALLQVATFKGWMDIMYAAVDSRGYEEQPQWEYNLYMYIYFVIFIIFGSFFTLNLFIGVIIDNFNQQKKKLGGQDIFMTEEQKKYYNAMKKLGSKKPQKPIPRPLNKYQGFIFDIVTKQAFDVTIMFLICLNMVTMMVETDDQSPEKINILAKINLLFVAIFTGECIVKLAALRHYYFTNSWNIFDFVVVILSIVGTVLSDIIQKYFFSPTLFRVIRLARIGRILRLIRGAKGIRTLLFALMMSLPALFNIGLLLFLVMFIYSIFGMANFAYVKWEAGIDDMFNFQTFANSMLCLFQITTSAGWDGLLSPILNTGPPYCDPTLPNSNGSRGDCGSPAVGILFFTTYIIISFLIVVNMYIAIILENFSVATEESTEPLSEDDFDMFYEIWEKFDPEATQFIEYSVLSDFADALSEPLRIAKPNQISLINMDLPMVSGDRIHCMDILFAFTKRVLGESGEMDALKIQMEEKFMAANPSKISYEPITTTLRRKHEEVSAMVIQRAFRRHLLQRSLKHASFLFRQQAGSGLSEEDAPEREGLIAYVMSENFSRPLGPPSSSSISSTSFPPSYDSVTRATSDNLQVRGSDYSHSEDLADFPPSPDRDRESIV

NaV1.5 F1760A = NaV1.5 F1760A (Homo sapiens, UniProt Q14524, F1760A); experiment: Whole-cell patch-clamp of NaV1.5 F1760A mutant in HEK293T cells; type: cell-based; details: HEK-293T, read-out: inhibition rate, NaV1.5 F1760A
zebrafish larvae [2] = experiment: Heart rate recording in zebrafish larvae; type: in vivo; details: 10 μM
zebrafish larvae [3] = experiment: ISO-induced tachycardia model in zebrafish larvae; type: in vivo; details: 100 μM; 10 μM ISO 100 min; zebrafish larvae 3–4 dpf

NaV1.5 channels, sequence (Q14524 whole entry): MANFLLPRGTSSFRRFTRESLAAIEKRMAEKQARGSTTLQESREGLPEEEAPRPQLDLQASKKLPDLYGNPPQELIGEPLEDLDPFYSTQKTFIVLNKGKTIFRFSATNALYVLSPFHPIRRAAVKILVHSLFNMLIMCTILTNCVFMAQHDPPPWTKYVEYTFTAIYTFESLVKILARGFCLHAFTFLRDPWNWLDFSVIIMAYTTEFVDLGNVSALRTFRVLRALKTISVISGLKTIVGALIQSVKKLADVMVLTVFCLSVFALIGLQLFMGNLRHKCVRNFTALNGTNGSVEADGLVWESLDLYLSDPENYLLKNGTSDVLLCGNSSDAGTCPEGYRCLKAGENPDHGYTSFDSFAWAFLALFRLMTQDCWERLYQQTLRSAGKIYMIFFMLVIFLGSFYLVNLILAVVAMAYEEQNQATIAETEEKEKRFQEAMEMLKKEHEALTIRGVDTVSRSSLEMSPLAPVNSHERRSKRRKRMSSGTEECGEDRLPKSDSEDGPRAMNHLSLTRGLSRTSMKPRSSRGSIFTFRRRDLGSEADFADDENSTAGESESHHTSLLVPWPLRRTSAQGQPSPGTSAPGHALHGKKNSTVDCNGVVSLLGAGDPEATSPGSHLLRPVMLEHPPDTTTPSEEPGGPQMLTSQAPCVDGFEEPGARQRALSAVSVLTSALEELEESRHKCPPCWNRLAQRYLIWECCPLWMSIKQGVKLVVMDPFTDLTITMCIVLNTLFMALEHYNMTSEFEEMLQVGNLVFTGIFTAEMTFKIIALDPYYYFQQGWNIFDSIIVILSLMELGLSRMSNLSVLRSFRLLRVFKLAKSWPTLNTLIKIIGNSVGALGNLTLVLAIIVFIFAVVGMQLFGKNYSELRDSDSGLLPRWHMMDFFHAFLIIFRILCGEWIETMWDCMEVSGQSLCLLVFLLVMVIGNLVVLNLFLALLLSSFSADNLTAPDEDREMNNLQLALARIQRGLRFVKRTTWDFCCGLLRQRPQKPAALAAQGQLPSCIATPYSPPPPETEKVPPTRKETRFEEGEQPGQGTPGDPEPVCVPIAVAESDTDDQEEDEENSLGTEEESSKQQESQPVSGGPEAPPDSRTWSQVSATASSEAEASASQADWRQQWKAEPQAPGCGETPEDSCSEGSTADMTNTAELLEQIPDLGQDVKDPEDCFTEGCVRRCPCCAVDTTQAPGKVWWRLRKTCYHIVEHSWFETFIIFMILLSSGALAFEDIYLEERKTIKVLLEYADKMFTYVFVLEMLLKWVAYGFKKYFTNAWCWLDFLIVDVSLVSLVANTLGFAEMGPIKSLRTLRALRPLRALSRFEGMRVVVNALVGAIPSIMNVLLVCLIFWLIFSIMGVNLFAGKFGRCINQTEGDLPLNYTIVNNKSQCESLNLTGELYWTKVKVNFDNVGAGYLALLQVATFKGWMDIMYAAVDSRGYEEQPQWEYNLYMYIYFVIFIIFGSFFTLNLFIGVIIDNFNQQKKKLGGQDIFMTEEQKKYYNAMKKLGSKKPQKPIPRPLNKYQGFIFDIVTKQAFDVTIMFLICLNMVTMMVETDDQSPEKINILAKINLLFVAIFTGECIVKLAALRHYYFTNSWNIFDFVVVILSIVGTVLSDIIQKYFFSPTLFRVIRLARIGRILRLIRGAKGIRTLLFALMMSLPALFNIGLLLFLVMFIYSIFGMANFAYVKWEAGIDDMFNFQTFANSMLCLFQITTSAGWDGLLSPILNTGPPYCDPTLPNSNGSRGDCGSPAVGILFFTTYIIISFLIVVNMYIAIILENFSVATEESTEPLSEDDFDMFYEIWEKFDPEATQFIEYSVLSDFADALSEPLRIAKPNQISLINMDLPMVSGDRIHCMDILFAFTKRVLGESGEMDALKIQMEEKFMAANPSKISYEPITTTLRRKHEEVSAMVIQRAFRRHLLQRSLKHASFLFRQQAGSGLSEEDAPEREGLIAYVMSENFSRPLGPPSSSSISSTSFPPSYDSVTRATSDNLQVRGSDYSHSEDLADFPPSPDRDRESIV

C=C[C@H]1C[N@@]2CC[C@H]1C[C@@H]2[C@@H](O)c1ccnc2ccc(OC)cc12 [Quinidine, quinidine]
inhibition at 100 µM (NaV1.5 channels): 77.6 ± 3.2% | photoswitching efficacy (optical control), Na+ current [1]: 0.8 ± 0.8% | inhibition at 100 µM (NaV1.5 V405A): 51.2 ± 2.3% | inhibition at 100 µM (NaV1.5 F1760A): 32.6 ± 1.8% | heart rate normalized to control in dark (zebrafish larvae [2]; soaking 1-[…] in the dark, zebrafish larvae 2 dpf): 90.8 ± 1.4% | heart rate normalized to control in dark (zebrafish larvae [2]; 365 nm followed by 480 nm illumination, 5 min each): 91.6 ± 1.3% | heart rate normalized to control in dark (zebrafish larvae [2]; after 365 nm illumination for 5 min): 93.9 ± 0.9% | effect on heart rate in ISO-pretreated larvae (zebrafish larvae [3]): markedly attenuate heart rate

Reference: article PMC13103313 (Nature Communications, 2026)
